Experimental data pooled from the literature.
Protocols differ between the studies behind these lines. pIC50, pKi: −log10 of the molar value.
TMPRSS13: TMPRSS13 (Homo sapiens, UniProt Q9BYE2)
PNLIP: Pancreatic triacylglycerol lipase (PNLIP, Sus scrofa, UniProt P00591)
CHRM2: Muscarinic acetylcholine receptor M2 (CHRM2, Homo sapiens, UniProt P08172)

| Structure (SMILES) | target | effect on | mode | method | quantity | value |
| --- | --- | --- | --- | --- | --- | --- |
| [2H]c1c([2H])c([C@]2([2H])CCCN2C(=O)C(C)(C)Oc2ccc3cn[nH]c3c2)c([2H])c([2H])c1C([2H])([2H])[2H] | Receptor-interacting serine/threonine-protein kinase 1 (RIPK1, Homo sapiens, UniProt Q13546) | enzyme activity | inhibitor | – | pIC50 | 8.74 |
| C[C@H](NC(=O)[C@H](CCC(N)=O)NC(=O)CCCCNC(=N)N)C(=O)N[C@@H](CCCNC(=N)N)C(=O)c1nc2ccccc2s1 | TMPRSS13 | cell-free assay | – | – | pKi | 7.48 |
| OB1OCc2cc(F)ccc21 | Carbapenem-hydrolyzing beta-lactamase KPC (KPC-2, Klebsiella pneumoniae, UniProt Q9F663) | enzyme activity | inhibitor | – | pIC50 | 5.96 |
| COc1c2c(cc3c1-c1c(cc4c(c1OC)OCO4)C[C@H](C)[C@H](C)C3)OCO2 | PNLIP | enzyme activity | inhibitor | fluorescence | pIC50 | 5.06 |
| C[C@H](CCCOS(=O)(=O)O)[C@H]1CC[C@H]2[C@@H]3CC[C@H]4C[C@@H](O)CC[C@]4(C)[C@H]3CC[C@]12C | CHRM2 | cAMP | antagonist | – | pIC50 | 5.04 |
| CS(=O)(=O)N[C@@H](CCC(N)=O)C(=O)N[C@@H](Cc1ccccc1)C(=O)N[C@@H](CCCNC(=N)N)C(=O)c1nccs1 | TMPRSS13 | cell-free assay | – | – | pKi | 6.45 |
| O=C1Nc2ccc3ncsc3c2/C1=C/c1cnc[nH]1 | Serine/threonine-protein kinase Nek7 (NEK7, Homo sapiens, UniProt Q8TDX7) | enzyme activity | inhibitor | – | pIC50 | 4.92 |
| C=CCc1ccc(O)c(-c2cc(CC=C)ccc2O)c1 | PNLIP | enzyme activity | inhibitor | fluorescence | pIC50 | 5.49 |
| COc1cc2c(cc1OC)CN(CCc1ccc(NC(=O)c3cccc4c(=O)c5cccc(OC)c5[nH]c34)cc1)CC2 | CHRM2 | cell-free assay | – | – | pKi | 6.33 |
